Here are results for seven molecules from ChEMBL document CHEMBL2163277, “The selectivity of austocystin D arises from cell-line-specific drug activation by cytochrome P450 enzymes” (J Nat Prod, 2011).

Data set [1] relates to MCF7. Put plainly: Induction of DNA damage in human MCF7 cells assessed as H2AX phosphorylation up to 10 uM after 4 hrs by Western blot analysis. In kind it is functional, cell-based. The gist of the method:
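In-cell Western: MCF7 at 10 000 cells/well, dosed 24 h later with 3-fold serial dilutions (final DMSO 0.1%); 4 h at 37 °C, paraformaldehyde fixation, anti-phospho-H2AX Ser139 with IR800 secondary, DRAQ5 for normalization (800/700 nm ratio); duplicate or triplicate wells, scaled to 0.1% DMSO (0%) and 10 μM etoposide (100%); nonlinear curve fit.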

Data set [2] deals with MCF7. The data set is described as follows: Growth inhibition of human MCF7 cells at up to 10 uM after 72 hrs by celltiter-blue viability assay. The class given is functional, cell-based. (The colour change of resazurin is a common sign of viable cells or microbes.)
In data set [3] the test system is HCT-15. The data set is described as follows: Cytotoxicity against MDR1 expressing human HCT15 cells. In kind it is functional, cell-based. The method, boiled down:
(§1)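 Cells (HUVEC from Lonza, others from ATCC) seeded at 2500–10 000 cells/well 24 h before dosing. 3-fold serial dilutions in DMSO, 0.1% DMSO final. Cell-Titer Blue read at 0 h and 72 h.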

A further data set deals with MCF-10A. Put plainly: Growth inhibition of human MCF10A cells after 72 hrs by celltiter-blue viability assay relative to control. The class given is cell-based. The gist of the method: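 MCF10A seeded at 2500–10 000 cells/well 24 h before dosing. 3-fold serial dilutions, 0.1% DMSO final. Cell-Titer Blue read at 0 and 72 h. Growth normalized to DMSO controls at 0 h (0%) and 72 h (100%). Dose-response fitted by nonlinear regression.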

The nature of data set [4]: Growth inhibition of human MCF10A cells after 72 hrs by celltiter-blue viability assay. In kind it is cell-based, MCF-10A. The gist of the method: as §1
Data set [5] concerns MCF7. Put plainly: Growth inhibition of human MCF7 cells after 72 hrs by celltiter-blue viability assay. The class given is functional. The gist of the method: as §1
In data set [6] the test system is HCT-15. The data set is described as follows: Induction of DNA damage in human HCT15 cells assessed as H2AX phosphorylation after 4 hrs by Western blot analysis. The class given is functional, cell-based. The gist of the method:
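HCT-15 cells at 10 000/well, dosed 4 h at 37 °C, 0.1% DMSO final. In-cell Western with anti-phospho-H2AX (Ser139) and DRAQ5. 800/700 nm ratio normalized to 0.1% DMSO (0%) and 10 μM etoposide (100%). Curve fit by nonlinear regression.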
(A western blot detects proteins with antibodies after separation by electrophoresis.)

A short description of data set [7]: Growth inhibition of human MES-SA cells after 72 hrs by celltiter-blue viability assay. In kind it is functional. The gist of the method: as §1
Data set [8] concerns HeLa. The data set is described as follows: Induction of DNA damage in human HeLa cells assessed as H2AX phosphorylation after 1 hr by Western blot analysis. The class given is functional, cell-based. The method, boiled down:
(§2)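 In-cell Western for pSer139 H2AX after 1 h dosing. Cells at 10 000/well plated 24 h ahead, 0.1% DMSO final. Fixed in 4% paraformaldehyde, permeabilized, stained with anti-phospho-H2AX plus IR800CW secondary and DRAQ5. 800/700 nm ratio, duplicate or triplicate wells, normalized to 0.1% DMSO (0%) and 10 μM etoposide (100%).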

The subject of data set [9] is HCT-15. The data set is described as follows: Growth inhibition of human HCT15 cells after 72 hrs by celltiter-blue viability assay. The class given is functional. The following applies: HCT-15, 72 h. The method, boiled down: as §1
The nature of data set [10]: Growth inhibition of human MES-SA/MX2 cells after 72 hrs by celltiter-blue viability assay. The class given is functional. The following applies: MX2, 72 h. The method, boiled down: as §1
For the next data set, the system named is SR. The data set is described as follows: Growth inhibition of human SR cells after 72 hrs by celltiter-blue viability assay. The class given is functional. The gist of the method:
as §1

Another data set relates to Liver. The data set is described as follows: Induction of DNA damage in human liver microsomes assessed as conversion of supercoiled plasmid DNA to nicked DNA by at 100 nM by agarose gel electrophoresis in presence of NADPH generating system. In kind it is functional. The note with it: Microsome. The method, boiled down: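 Supercoiled pLenti6 plasmid (120 μg/mL) incubated 4 h at 37 °C with compound (100 nM–1 μM, 1% DMSO) plus or minus human liver microsomes (0.25 mg/mL) and NADPH regenerating system (1.5 mM NADP, 12.5 mM G6P, 0.25 U/mL G6PDH, 100 mM phosphate pH 7.5, 5 mM MgCl2). Phenol/chloroform stop, DNA purified, 0.8% agarose gel for nicked versus supercoiled forms.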
In general terms: Liver microsomes are a subcellular fraction often used to study metabolism.

Data set [11] in a line: Growth inhibition of HUVEC after 72 hrs by celltiter-blue viability assay. In kind it is cell-based. The following applies: human. The gist of the method:
as §1

The test system of data set [12] is HCT-15. Put plainly: Induction of DNA damage in human HCT15 cells assessed as H2AX phosphorylation after 4 hrs by Western blot analysis presence of CYP inhibitor ketoconazole. In kind it is functional, cell-based. The gist of the method:
(§3)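 Cells pretreated 1 h with 10 μM ketoconazole, then dosed 4 h. pSer139 H2AX measured by in-cell Western as 800/700 nm ratio (DRAQ5 normalization), scaled to 0.1% DMSO (0%) and 10 μM etoposide (100%). In SW620 cells, test agent at 10 μM with 20 μM camptothecin as comparator.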

Data set [13] concerns HCT-15. The data set is described as follows: Induction of DNA damage in human HCT15 cells assessed as H2AX phosphorylation after 1 hr by Western blot analysis. In kind it is functional, cell-based. The method, boiled down:
as §2

For data set [14], the system named is SW-620. Put plainly: Growth inhibition of human SW620 cells after 72 hrs by celltiter-blue viability assay. The class given is functional. The note with it: SW-620, 72 h. The method, boiled down: as §1
In another data set the test system is A549. Put plainly: Growth inhibition of human A549 cells after 72 hrs by celltiter-blue viability assay. The class given is functional. The note with it: A549, 72 h. The gist of the method:
as §1

Another data set has as its system MDA-MB-231. Put plainly: Growth inhibition of human MDA-MB-231 cells after 72 hrs by celltiter-blue viability assay. In kind it is functional. The following applies: MDA-MB-231, 72 h. The gist of the method:
as §1

Data set [15] has as its system MCF7. Put plainly: Selectivity ratio of GI50 for human MCF7 cells over GI50 for human MES-SA cells. In kind it is functional.
The test system of data set [16] is HCT-15. Put plainly: Growth inhibition of human HCT15 cells at 0.5 to 2 uM after 72 hrs by celltiter-blue viability assay in presence of CYP inhibitor ketoconazole. The class given is functional, cell-based. The method, boiled down:
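HCT-15 cells exposed to 0.5, 1 or 2 μM test agent across a ketoconazole dose range, 0.1% DMSO final. Cell-Titer Blue read at 0 and 72 h. Growth normalized to DMSO controls at 0 h and 72 h.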

Data set [17] deals with ATP-dependent translocase ABCB1 (Homo sapiens, UniProt P08183). Put plainly: Inhibition of MDR1 in human HCT15 cells assessed as calcein-AM efflux at 10 uM by fluorescence assay. The class given is cell-based. The note with it: hct-15, 10 µM.
Chain of ATP-dependent translocase ABCB1 (P08183 whole entry): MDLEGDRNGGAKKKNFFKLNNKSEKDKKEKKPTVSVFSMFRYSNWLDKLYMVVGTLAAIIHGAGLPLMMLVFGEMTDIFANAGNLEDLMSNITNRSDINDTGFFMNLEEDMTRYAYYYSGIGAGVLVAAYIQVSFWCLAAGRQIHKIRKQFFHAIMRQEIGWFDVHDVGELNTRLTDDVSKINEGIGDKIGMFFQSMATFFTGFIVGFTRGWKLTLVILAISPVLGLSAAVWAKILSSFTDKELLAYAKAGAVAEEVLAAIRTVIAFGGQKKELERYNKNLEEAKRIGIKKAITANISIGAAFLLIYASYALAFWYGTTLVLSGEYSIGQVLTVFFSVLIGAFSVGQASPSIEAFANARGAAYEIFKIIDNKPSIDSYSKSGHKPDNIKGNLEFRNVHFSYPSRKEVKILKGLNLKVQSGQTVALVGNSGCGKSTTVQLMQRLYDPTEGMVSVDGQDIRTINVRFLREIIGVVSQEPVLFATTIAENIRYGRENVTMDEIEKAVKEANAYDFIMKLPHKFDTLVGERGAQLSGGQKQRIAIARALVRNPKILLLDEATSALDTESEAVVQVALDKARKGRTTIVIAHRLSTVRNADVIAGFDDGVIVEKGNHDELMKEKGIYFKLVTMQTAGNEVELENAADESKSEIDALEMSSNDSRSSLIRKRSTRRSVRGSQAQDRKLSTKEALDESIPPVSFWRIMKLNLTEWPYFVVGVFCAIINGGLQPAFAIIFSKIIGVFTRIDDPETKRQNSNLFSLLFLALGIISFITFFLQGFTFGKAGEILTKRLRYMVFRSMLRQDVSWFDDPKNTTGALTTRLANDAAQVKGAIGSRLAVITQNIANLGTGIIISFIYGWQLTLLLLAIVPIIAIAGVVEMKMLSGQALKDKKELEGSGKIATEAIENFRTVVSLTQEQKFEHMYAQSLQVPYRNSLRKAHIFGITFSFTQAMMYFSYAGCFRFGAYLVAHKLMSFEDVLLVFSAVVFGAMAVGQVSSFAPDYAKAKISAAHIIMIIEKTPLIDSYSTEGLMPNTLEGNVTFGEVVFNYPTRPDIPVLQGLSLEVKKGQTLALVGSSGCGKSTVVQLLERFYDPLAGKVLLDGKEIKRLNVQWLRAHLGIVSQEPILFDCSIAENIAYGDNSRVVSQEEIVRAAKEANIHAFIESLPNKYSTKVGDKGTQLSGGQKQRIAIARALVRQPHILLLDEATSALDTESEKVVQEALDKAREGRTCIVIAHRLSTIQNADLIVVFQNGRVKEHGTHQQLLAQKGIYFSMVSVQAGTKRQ
Data set [18] concerns HCT-15. Put plainly: Ratio of austocystin D GI50 to verapamil GI50 for MDR1 expressing human HCT15 cells. The class given is functional.
The next data set deals with PC-3. Put plainly: Growth inhibition of human PC3 cells after 72 hrs by celltiter-blue viability assay. The note with it: PC-3, 72 h. The class given is functional. The method, boiled down: as §1
The subject of data set [19] is HeLa. Put plainly: Growth inhibition of human HeLa cells after 72 hrs by celltiter-blue viability assay. The class given is functional. The gist of the method:
as §1

Data set [20] relates to SW-620. The data set is described as follows: Induction of DNA damage in human SW620 cells assessed as H2AX phosphorylation at 10 uM in presence of CYP inhibitor ketoconazole. The class given is functional, cell-based. The gist of the method:
as §3

A short description of data set [21]: Growth inhibition of human U87 cells after 72 hrs by celltiter-blue viability assay. The class given is functional, U-87MG ATCC. The note with it: U-87 MG. The method, boiled down:
as §1

Data set [22] deals with SW-620. The data set is described as follows: Induction of DNA damage in human SW620 cells assessed as H2AX phosphorylation after 1 hr by Western blot analysis. The class given is functional, cell-based. The gist of the method:
as §2

Data set [23] has as its system MCF7. Put plainly: Selectivity ratio of GI50 for human MCF7 cells over GI50 for human MCF10A cells.

Active and inactive are the calls of the source. No cut-off for these calls is given here.

`CC(C)(O)CCc1ccc(O)c2c(=O)c3c(O)c4c(cc3oc12)O[C@H]1OCC[C@@]41O`: the outcome in the data set on MCF7 [1] was inactive. In the data set with MCF7 [2], the “growth inhibition (GI)” value was “inactive”.
In the case of `COc1ccc(CCN(C)CCCC(C#N)(c2ccc(OC)c(OC)c2)C(C)C)cc1OC` (stereo not drawn), the result in the data set on HCT-15 [3] was Active.
For orientation: GI50 means the concentration at which growth is held to half of that of the control. A high value points to lower sensitivity of the cells. With `COc1cccc2c1C(=O)c1c(O)c3c(c(O)c1C2=O)C[C@@](O)(C(=O)CO)C[C@@H]3O[C@H]1C[C@H](N)[C@H](O)[C@H](C)O1` [DOXORUBICIN], the “fold change (FC)” value in the data set on MCF-10A was found to be 50. Moreover, in data set [4], the GI50 at 72 h is > 5 µM. In addition, the GI50 with MCF7 [5] (MCF7, 72 h) was > 5 µM. The Activity result in the data set on HCT-15 [6] is “Dose-dependent effect”.
For `CC[C@@]1(O)C(=O)OCc2c1cc1n(c2=O)Cc2cc3ccccc3nc2-1`, the Activity entry with HCT-15 [6] was “Dose-dependent effect”.
Take `CC(C)(O)CCc1ccc(O)c2c(=O)c3c(O)c4c(cc3oc12)O[C@H]1OC=C[C@@]41O` [AUSTOCYSTIN D]: the outcome in the data set with HCT-15 [3], in the data set on HeLa [8], with Liver, in the data set with HCT-15 [13] and with SW-620 [22] was Active. Moreover, the GI50 is > 10 µM in [7]; 0.042 µM in the data set with HCT-15 [9]; 3.36 µM in [10]; 0.016 µM in the data set with SR; 0.027 µM with SW-620 [14]; > 5 µM with A549. The GI50 in the data set with MCF7 [5] (MCF7, 72 h) was < 0.001 µM; in the data set with MDA-MB-231 it was 0.549 µM; in the data set on PC-3, 0.003 µM; in the data set with HeLa [19], > 5 µM; in data set [21] it was 4.95 µM. Moreover, the GI50 at 72 h came out at 4.25 µM in data set [11] and 3.51 µM in data set [4]. In addition, the result in the data set on HCT-15 [12] and in the data set with SW-620 [20] was inactive. Also, the RatioGI50 in the data set on MCF7 [15] is >10000; with HCT-15 [18] it was >1000; with MCF7 [23], >1000. Further, in the data set with HCT-15 [16], the “growth inhibition (GI)” value was “inactive”. In addition, the “inhibition (INH)” value in data set [17] is given as “Active”.
`COc1cc([C@@H]2c3cc4c(cc3[C@@H](O[C@@H]3O[C@@H]5CO[C@@H](C)O[C@H]5[C@H](O)[C@H]3O)[C@H]3COC(=O)[C@H]23)OCO4)cc(OC)c1O` [ETOPOSIDE]: the “fold change (FC)” value with MCF-10A is reported as 50. Also, the GI50 at 72 h in data set [4] is > 5 µM. Further, the GI50 in the data set with MCF7 [5] (MCF7, 72 h) is > 5 µM.
For the molecule `COc1cc2c(c3oc(=O)c4c(c13)CCC4=O)[C@@H]1C=CO[C@@H]1O2` [AFLATOXIN], the GI50 at 72 h in [4] is > 5 µM. The GI50 in the data set with MCF7 [5] was > 5 µM.
